One data set has as its system HepG2. As to the kind of experiment: Cytotoxicity against human HepG2 cells assessed as growth inhibition after 48 hrs by Alamar blue assay. It counts as cell-based. The conditions noted are these: Homo sapiens, HepG2, 48 h. The gist of the method: (§1)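 CRL-8155 lymphoblasts or HepG2 hepatocellular carcinoma cells are exposed 48 h to serial compound dilutions in quadruplicate. Growth is read with Alamar Blue, and 50% and 90% inhibitory concentrations come from nonlinear regression. Quinacrine is the control.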
Background: Alamar Blue is a resazurin reagent that responds to reducing activity.

A short description of data set [1]: Cmax in mouse brain at 50 mg/kg, po administered as single dose via gavage by liquid chromatography/tandem mass spectrometric analysis. Set-up: dose 50 mg/kg, route oral. It counts as ADME, organism-based. The gist of the method:
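Time course after a single 50 mg/kg oral dose in 5% DMSO/7% Tween 80/3% EtOH in 0.9% saline. Mice are sacrificed in groups of three at 1, 4, 8 and 24 h. Plasma is separated by centrifugation and brain homogenized in acetonitrile, both measured by LC-MS/MS. Brain values are corrected for 3% v/w blood. Lower limit of quantitation 0.010 μM. Values are means ± SEM.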

Data set [2] is described as follows: Selectivity index, ratio of EC50 for human CRL8155 cells to EC50 for Trypanosoma brucei brucei BF427. It counts as toxicity. As to conditions: read-out: Ratio EC50.
Data set [3] relates to Trypanosoma brucei brucei. As to the kind of experiment: Anti-parasitic activity against Trypanosoma brucei brucei TREU667 infected in mouse assessed as reduction in parasitemia at 50 mg/kg, bid administered via oral gavage on day 21 to 30 post infection measured on day 180 by microscopic method. It counts as functional, organism-based. The gist of the method:
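Groups of five mice are infected on day 0 with 1 × 10^4 parasites to give a chronic infection. From day 21, mice receive 50 mg/kg orally b.i.d. for 10 days (20 doses) in 200 μL of 60% Phosal 53 MCT/30% PEG400/10% EtOH; a vehicle-only group runs alongside. Tail blood slides are examined microscopically until 180 days postinfection. Three mice are sampled before dose 15 and at 1 and 6 h after.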

Data set [4] has as its system Plasma. As to the kind of experiment: Drug level in Swiss-Webster mouse plasma infected with Trypanosoma brucei rhodesiense STIB900 at 50 mg/kg, po bid administered via gavage for 4 days starting from 2 days post infection measured on day 3 prior to dose 7. Format: ADME, organism-based. The conditions noted are these: in vivo. The gist of the method:
(§2)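 Female Swiss-Webster mice (ND4 outbred, 6−8 weeks), groups of five, infected day 0 with 1 × 10^4 T. b. rhodesiense STIB900; 50 mg/kg oral gavage every 12 h days 2−5 (eight doses) in 200 μL DMSO 5%, Tween 80 7%, EtOH 3% in 0.9% saline. Tail blood from 3 mice before dose 7, then 1 and 6 h post-dose, spotted on cards, LC-MS/MS.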

A short description of data set [5]: Drug level in Swiss-Webster mouse plasma infected with Trypanosoma brucei rhodesiense STIB900 at 50 mg/kg, po bid administered via gavage for 4 days starting from 2 days post infection measured at 6 hrs post last dose. It counts as ADME, organism-based. In short, it runs like this:
as §2

A short description of data set [6]: Cytotoxicity against human CRL8155 cells assessed as growth inhibition after 48 hrs by Alamar blue assay. It counts as cell-based. The conditions noted are these: Homo sapiens, CRL8155, 48 h. The gist of the method: as §1
Data set [7] can be described thus: Stability in human liver microsomes assessed as compound remaining at 1.5 uM in presence of NADPH measured after 60 mins by liquid chromatography/tandem mass spectrometric analysis. Format: ADME, microsome. The conditions noted are these: read-out: Stability. The gist of the method:
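Pooled liver microsomes (0.5 mg/mL) are preincubated 5 min at 37 °C in 0.16 M KH2PO4 with 1 mM NADPH, then test compound is added at 1.5 μM. Aliquots are quenched with 4 volumes of acetonitrile at 0, 5, 10, 15, 30 and 60 min and analyzed by LC-MS/MS. Percent remaining at 5 or 60 min is given when t1/2 is outside the 5–60 min range. Controls: testosterone, dextromethorphan.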
A general note: Liver microsomes are a subcellular fraction often used to study metabolism.

Data set [8] can be described thus: Drug level in mouse brain at 5 mg/kg, ip administered as single dose measured at 1 hr post dose by liquid chromatography/tandem mass spectrometric analysis. The conditions noted are these: read-out: Drug uptake. It counts as ADME, organism-based. The gist of the method:
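Single ip dose of 5 mg/kg in 5% DMSO/7% Tween 80/3% EtOH in 0.9% saline, three mice per compound (six for one compound). At 1 h, plasma is separated by centrifugation and brain homogenized in acetonitrile. Both are quantified by LC-MS/MS, with brain corrected for 3% v/w blood. Brain/plasma ratio is reported as mean ± SEM.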

Data set [9] has as its system Plasma. As to the kind of experiment: Drug level in Swiss-Webster mouse plasma infected with Trypanosoma brucei brucei TREU667 at 50 mg/kg, po bid administered via gavage for 10 days starting from 21 days post infection measured on day 7 prior to dose 15. It counts as ADME, organism-based. The conditions noted are these: in vivo. In short, it runs like this: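 Groups of five mice given 1 × 10^4 T. b. brucei TREU667 on day 0; from day 21, 50 mg/kg oral gavage every 12 h for 10 d (20 doses) in 200 μL Phosal 53 MCT (60%), PEG400 (30%), EtOH (10%). Tail blood drawn from 3 mice before dose 15 and 1 and 6 h after it, spotted on cards, LC-MS/MS.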

Data set [10] can be described thus: Selectivity index, ratio of EC50 for human HepG2 cells to EC50 for Trypanosoma brucei brucei BF427. It counts as toxicity. As to conditions: read-out: Ratio EC50.
Data set [11] is described as follows: AUC (0 to infinity) in mouse at 50 mg/kg, po administered as single dose via gavage as 0.5% methylcellulose cP400/0.5% Tween 80 formulation by liquid chromatography/tandem mass spectrometric analysis. The conditions noted are these: in vivo. It counts as ADME, organism-based. Set-up: dose 50 mg/kg, route oral, time infinity. In short, it runs like this: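 Single oral gavage dose of 50 mg/kg to groups of three mice, vehicle as in the line. Tail blood of 40 μL is taken into heparinized capillaries at time points out to as much as 32 h. It is spotted on dried-blood cards and quantified by LC-MS/MS. Values are means ± SEM of three mice.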

Experimental findings from ChEMBL document CHEMBL3992510, “Urea Derivatives of 2-Aryl-benzothiazol-5-amines: A New Class of Potential Drugs for Human African Trypanosomiasis” (J Med Chem, 2017) are described below.

As usually defined, the EC50 is the concentration giving half of the maximal effect. Broadly, the Cmax is the maximum level reached in the sampled fluid or tissue. The term AUC(0-inf) denotes total exposure, with the tail of the curve extrapolated. Low values mean less exposure, high ones more exposure.

Structures are written as SMILES. Calls of active or inactive are those of the source. No cut-off for these calls is given here. Where only a bound is given, the exact number is not on record here.

On to `O=C(Nc1ccc2sc(-c3ccc(F)c(F)c3)nc2c1)N1CC[C@H](F)C1`, for which the EC50 (in the data set on HepG2; in [6]) was over 50 µM each time. In [1], this molecule came in with a Cmax of 54.8 µM. Moreover, the selectivity ratio in data set [2] and in data set [10] was over 1440 throughout. The result in data set [3] was Active. In addition, the figures for the concentration in the data set with Plasma [4] and in the data set on Plasma [9] were 9.1 µM and 15.8 µM, respectively. In addition, the concentration at 6 h in data set [5] came out at 15 µM. For the same molecule, the remaining at 1 h, 1.5 µM in [7] was 53%. The concentration at 1 h in data set [8] worked out at 9.07 µM. The same molecule showed an AUC(0-inf) in data set [11] of 106 µM·h.
